Source: ChEMBL document CHEMBL4433212, “First-of-its-kind STARD3 Inhibitor: In Silico Identification and Biological Evaluation as Anticancer Agent” (ACS Med Chem Lett, 2019)
Active and inactive are the calls of the source. The calls are words filed in the database; no cut-off is given here.

How the values were obtained:
[1] = biological target: T1, StAR-related lipid transfer protein 3 (Homo sapiens, UniProt Q14849); assay: Inhibition of recombinant human His-tagged StAR-related lipid transfer protein 3 START domain expressed in Escherichia coli BL21(DE3) cells assessed as reduction of protein interaction with cholesterol using 3-hexanoyl-NBD Cholesterol as substrate incubated for 5 mins by competition binding fluorescent assay
T1 sequence (Q14849 whole entry): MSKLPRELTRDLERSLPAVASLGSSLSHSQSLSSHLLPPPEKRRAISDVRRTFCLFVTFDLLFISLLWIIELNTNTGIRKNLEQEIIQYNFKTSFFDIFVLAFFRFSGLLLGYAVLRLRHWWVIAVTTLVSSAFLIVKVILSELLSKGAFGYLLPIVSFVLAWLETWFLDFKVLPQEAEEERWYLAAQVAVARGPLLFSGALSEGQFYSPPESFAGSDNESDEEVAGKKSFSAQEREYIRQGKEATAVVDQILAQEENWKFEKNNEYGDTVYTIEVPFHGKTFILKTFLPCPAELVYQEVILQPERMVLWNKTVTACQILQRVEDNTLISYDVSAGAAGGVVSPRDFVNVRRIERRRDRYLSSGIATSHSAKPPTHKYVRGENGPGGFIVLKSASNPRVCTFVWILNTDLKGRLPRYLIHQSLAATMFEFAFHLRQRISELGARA
How it was run: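 Competition binding fluorescent assay of cholesterol binding to STARD3, adapted from Tsujishita and Hurley; STARD3 used at 5 μM, selected from a binding titration curve as giving 55.9% completely bound state; IC50 determined.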

[2] = biological target: T2, StAR-related lipid transfer protein 3 (Homo sapiens) (UniProt Q14849); assay: Inhibition of STARD3 in human MDA-MB-231 cells assessed as increase in phosphorylated FAK protein level at Tyr397 residue at 100 uM incubated for 48 hrs by Western blot analysis; format: cell-based
T2 sequence (whole entry): T1 sequence (Q14849 whole entry)
How it was run: (§1)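 MDA-MB-231 cells treated with 100 μM inhibitor for 24 and 48 h; total FAK and pTyr397-FAK levels assessed by Western blot against untreated cells.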

[3] = biological target: T3, StAR-related lipid transfer protein 3 (Mus musculus) (UniProt Q61542); assay: Induction of STARD3 degradation in cycloheximide treated mouse NIH/3T3 cells at 100 uM incubated for 24 hrs followed by addition of cycloheximide and measured after 12 hrs by Western blot analysis
T3 sequence (whole entry): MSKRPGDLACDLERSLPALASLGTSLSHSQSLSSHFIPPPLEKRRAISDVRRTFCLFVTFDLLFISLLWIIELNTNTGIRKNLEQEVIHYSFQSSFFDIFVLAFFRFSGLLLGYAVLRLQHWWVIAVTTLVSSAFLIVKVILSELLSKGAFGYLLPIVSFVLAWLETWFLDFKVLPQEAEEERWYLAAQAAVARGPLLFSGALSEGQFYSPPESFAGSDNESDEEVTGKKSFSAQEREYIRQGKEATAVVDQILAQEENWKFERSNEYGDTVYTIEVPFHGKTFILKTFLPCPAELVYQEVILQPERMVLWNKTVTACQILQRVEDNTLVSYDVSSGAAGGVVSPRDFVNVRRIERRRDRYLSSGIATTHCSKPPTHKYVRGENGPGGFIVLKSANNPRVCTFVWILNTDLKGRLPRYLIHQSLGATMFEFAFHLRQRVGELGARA
How it was run: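 NIH3T3 fibroblasts pretreated with 100 μM inhibitor for 24 h, then given cycloheximide 10 μg/mL and harvested at timed points (hours); STARD3 protein followed by Western blot to track degradation kinetics.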

[4] = biological target: T2, StAR-related lipid transfer protein 3 (Homo sapiens); assay: Inhibition of STARD3 in human MDA-MB-231 cells assessed as increase in phosphorylated FAK protein level at Tyr397 residue at 100 uM incubated for 24 hrs by Western blot analysis; format: cell-based; how it was run: as §1
[5] = biological target: T2, StAR-related lipid transfer protein 3 (Homo sapiens); assay: Inhibition of STARD3 in human MDA-MB-231 cells assessed as increase in FAK protein level at 100 uM incubated for 24 hrs by Western blot analysis; format: cell-based; how it was run: as §1
[6] = tested on: MDA-MB-231; assay: Antiproliferative activity against human MDA-MB-231 after 96 hrs by Cell Titer-Glo based luminescence assay; format: functional; settings: MDA-MB-231, 96 h
[7] = tested on: MDA-MB-231; assay: Anticlonogenic activity against human MDA-MB-231 cells assessed as reduction in cell proliferation after 10 days with replacement of medium for every 3 days by crystal violet staining based visual analysis; format: functional
How it was run: (§2)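 MCF7, MDA-MB-231 and HCT-116 cells treated with a range of inhibitor concentrations, grown until colonies became visible; colony forming efficiency scored by visual inspection.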

[8] = tested on: MCF7; assay: Antiproliferative activity against human MCF7 cells after 96 hrs by Cell Titer-Glo based luminescence assay; format: functional; settings: MCF7, 96 h
[9] = tested on: MCF7; assay: Anticlonogenic activity against human MCF7 cells assessed as reduction in cell proliferation after 10 days with replacement of medium for every 3 days by crystal violet staining based visual analysis; format: functional; how it was run: as §2
[10] = tested on: NIH3T3; assay: Effect on STARD3 mRNA level in mouse NIH/3T3 cells at 0 to 100 uM incubated for 48 hrs by RT-PCR method; format: ADME, cell-based; settings: nih3t3, 48 h
How it was run: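 NIH3T3 fibroblasts exposed to two inhibitor concentrations for 48 h; STARD3 mRNA level then measured.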

[11] = tested on: HCT-116; assay: Antiproliferative activity against human HCT116 cells after 96 hrs by Cell Titer-Glo based luminescence assay; format: functional; settings: HCT-116, 96 h
[12] = tested on: HCT-116; assay: Anticlonogenic activity against human HCT116 cells assessed as reduction in cell proliferation after 10 days with replacement of medium for every 3 days by crystal violet staining based visual analysis; format: functional; how it was run: as §2
[13] = biological target: T2, StAR-related lipid transfer protein 3 (Homo sapiens); assay: Inhibition of STARD3 in human MDA-MB-231 cells assessed as increase in FAK protein level at 100 uM incubated for 48 hrs by Western blot analysis; format: cell-based; how it was run: as §1

O=C(COC(=O)c1ccc(-c2ccc(O)cc2)cc1)NCc1ccc(F)cc1
IC50 [1]: > 100 µM

O=c1nc(/C=C/c2ccc(O)c([N+](=O)[O-])c2)[nH]c2c1CCN(Cc1ccccc1)C2
inhibition [2]: Active
Activity [3]: Active
inhibition [4]: Active
IC50 [1]: 35 µM
inhibition [5]: Active
IC50 [6]: 49.7 µM
Activity [7]: Dose-dependent effect
IC50 [8]: 106 µM
Activity [9]: Dose-dependent effect
Activity [10]: Non-Toxic
IC50 [11]: 70.7 µM
Activity [12]: Dose-dependent effect
inhibition [13]: Active

O=C1CN(c2ccc(NC(=O)c3csc(-c4cccc(Cl)c4)n3)cn2)CCN1
IC50 [1]: > 100 µM

O=C(/C=C/c1ccccc1F)Nc1ccc(N2CCNC(=O)C2)c(Cl)c1
IC50 [1]: > 100 µM
